Tests used:
[1] = molecular target: T1, Squalene synthase (Rattus norvegicus) (UniProt Q02769); experiment: concentration required to inhibit rat liver squalene synthase enzyme relative to control (L-694,599)
T1 sequence (whole entry): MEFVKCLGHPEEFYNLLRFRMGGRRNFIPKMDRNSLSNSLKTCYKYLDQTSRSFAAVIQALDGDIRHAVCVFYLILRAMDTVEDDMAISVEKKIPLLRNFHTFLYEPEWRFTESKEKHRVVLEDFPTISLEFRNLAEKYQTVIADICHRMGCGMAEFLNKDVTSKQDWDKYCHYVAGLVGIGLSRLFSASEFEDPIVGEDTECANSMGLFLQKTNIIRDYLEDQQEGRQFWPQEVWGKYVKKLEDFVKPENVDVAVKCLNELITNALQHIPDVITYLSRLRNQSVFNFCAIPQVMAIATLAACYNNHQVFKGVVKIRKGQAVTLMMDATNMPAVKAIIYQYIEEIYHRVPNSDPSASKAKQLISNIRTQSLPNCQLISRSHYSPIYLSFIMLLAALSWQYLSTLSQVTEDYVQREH
How it was run: (§1)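 Enzyme from rat liver. […] Inhibitors added in DMSO (0.3% final) as 3-fold serial dilutions, usually up to 30 ng/mL (about 40 nM). IC50 read from % inhibition vs log concentration.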

[2] = test system: Mus musculus; experiment: Ability to inhibit the incorporation of [5-3H]-mevalonolactone into cholesterol by in vivo mouse assay by peroral administration at a dose of 24 mg/kg; type: functional; conditions: route oral
How it was run: (§2)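 Female Swiss Webster mice (~25 g), six per group, dosed po by gavage with inhibitor suspended in 5% emulphor. 30 min later, 0.5 μCi/mouse [5-3H]mevalonolactone in saline given sc. Livers removed 30 min after that and saponified in KOH/EtOH overnight at 55 °C, then petroleum-ether extracted. Nonsaponifiable dpm counted. Compounds first tested at a single dose (typically 12 or 24 mg/kg).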

[3] = molecular target: T2, Squalene synthase (Rattus norvegicus, UniProt Q02769); experiment: Tested for inhibition against squalene synthase enzyme in rat liver
T2 sequence (Q02769 whole entry): T1 sequence (whole entry)

[4] = test system: HepG2; experiment: Concentration required to inhibit cholesterol synthesis in Hep G2 cells relative to control (IC50 of L-694,599); type: functional, Homo sapiens
How it was run: (§3)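 Hep G2 cells held 2 days in lipoprotein-depleted FBS to stimulate sterol synthesis, then given inhibitor in serum-free medium for 2 h. 15 μCi [5-3H]mevalonate (0.2 mCi/mmol) added for 1 h. Cells washed and saponified, and radioactivity counted by scintillation.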

[5] = test system: Mus musculus; experiment: Tested for its ability to inhibit the incorporation of [5-3H]-mevalonolactone into cholesterol by in vivo mouse assay by peroral administration at a dose of 40 mg/kg; type: functional; conditions: route oral; how it was run: as §2
[6] = test system: HepG2; experiment: Concentration required to inhibit cholesterol synthesis in Hep G2 cells; type: functional, cell-based; conditions: Homo sapiens; how it was run: as §3
[7] = molecular target: T1, Squalene synthase (Rattus norvegicus); experiment: Concentration required to inhibit rat liver squalene synthase enzyme relative to control (L-694,599); how it was run: as §1
[8] = molecular target: T3, Squalene synthase (Mus musculus) (UniProt P53798); experiment: Tested for the effective dose required for the incorporation of [5-3H]-mevalonolactone into cholesterol by in vivo mouse assay by peroral administration; type: functional, organism-based; how it was run: as §2
T3 sequence (whole entry): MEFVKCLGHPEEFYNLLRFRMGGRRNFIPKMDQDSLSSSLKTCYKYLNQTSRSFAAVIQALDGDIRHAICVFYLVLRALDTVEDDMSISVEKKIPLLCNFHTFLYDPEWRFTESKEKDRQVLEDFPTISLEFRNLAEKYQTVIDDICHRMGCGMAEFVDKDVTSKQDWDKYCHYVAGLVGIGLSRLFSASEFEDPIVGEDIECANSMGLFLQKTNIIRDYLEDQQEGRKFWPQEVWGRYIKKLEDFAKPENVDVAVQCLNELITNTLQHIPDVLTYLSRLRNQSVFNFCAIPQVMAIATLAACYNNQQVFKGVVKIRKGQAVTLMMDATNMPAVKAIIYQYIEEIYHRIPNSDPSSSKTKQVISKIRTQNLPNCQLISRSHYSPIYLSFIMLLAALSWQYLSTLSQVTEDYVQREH

[9] = test system: Mus musculus; experiment: Tested for its ability to inhibit the incorporation of [5-3H]-mevalonolactone into cholesterol by in vivo mouse assay by peroral administration at a dose of 12 mg/kg; type: functional; conditions: route oral; how it was run: as §2

C=C(CCC12OC(C(=O)O)C(O)(C(=O)O)C(C(=O)O)(O1)[C@H](OC(=O)/C=C/[C@@H](C)C[C@@H](C)CC)[C@H]2O)[C@@H](OC(=O)CC)[C@H](C)Cc1ccccc1 (stereo partly specified)
Relative activity [1]: 0.69 | inhibition in vivo at 24 mg/kg [2]: -4% | IC50 [3]: 0.42 nM

C=C(CCC12OC(C(=O)O)C(O)(C(=O)O)C(C(=O)O)(O1)[C@H](OCCCCCCCCCCCCCC)[C@H]2O)[C@@H](OC(C)=O)[C@H](C)Cc1ccccc1 (stereo partly specified)
Relative activity [4]: 6 | inhibition in vivo at 40 mg/kg [5]: 0% | Relative activity [1]: 1.26 | IC50 [6]: 1500 nM | IC50 [3]: 0.09 nM

C=C(CCC12OC(C(=O)O)C(OCCCCCCCCOc3ccccc3)(C(=O)O)C(C(=O)O)(O1)[C@H](O)[C@H]2O)[C@@H](OC(C)=O)[C@H](C)Cc1ccccc1 (stereo partly specified)
Relative activity [1]: 0.16 | IC50 [3]: 0.81 nM

C=C(CCC12OC(C(=O)O)C(O)(C(=O)O)C(C(=O)O)(O1)[C@H](OCCCCCCCCCCCCCCCC)[C@H]2O)[C@@H](OC(C)=O)[C@H](C)Cc1ccccc1 (stereo partly specified)
Relative activity [4]: 0.49 | Relative activity [1]: 0.15 | IC50 [6]: 14000 nM | IC50 [3]: 0.79 nM

C=C(CCC12OC(C(=O)O)C(O)(C(=O)O)C(C(=O)O)(O1)[C@H](OC(=O)CCCCCCCCCCCCC)[C@H]2O)[C@@H](OC(C)=O)[C@H](C)Cc1ccccc1 (stereo partly specified)
Relative activity [4]: 6.11 | Relative activity [7]: 1.1 | IC50 [6]: 900 nM | IC50 [3]: 0.2 nM

C=C(CCC12OC(C(=O)O)C(O)(C(=O)O)C(C(=O)O)(O1)[C@H](OCCCCCCCCCC)[C@H]2O)[C@@H](OC(C)=O)[C@H](C)Cc1ccccc1 (stereo partly specified)
Relative activity [4]: 4.09 | inhibition in vivo at 40 mg/kg [5]: 28% | Relative activity [1]: 1.43 | IC50 [6]: 2200 nM | IC50 [3]: 0.21 nM

C=C(CCC12OC(C(=O)O)C(O)(C(=O)O)C(C(=O)O)(O1)[C@H](OC(=O)CCCC)[C@H]2O)[C@@H](OC(C)=O)[C@H](C)Cc1ccccc1 (stereo partly specified)
inhibition in vivo at 24 mg/kg [2]: 40% | ED50 [8]: > 24 mg/kg

C=C(CCC12OC(C(=O)O)C(O)(C(=O)O)C(C(=O)O)(O1)[C@H](OC)[C@H]2O)[C@@H](OC(C)=O)[C@H](C)Cc1ccccc1 (stereo partly specified)
inhibition in vivo at 12 mg/kg [9]: 73% | Relative activity [7]: 0.004 | IC50 [3]: 22 nM | ED50 [8]: < 12 mg/kg

C=C(CCC12OC(C(=O)O)C(O)(C(=O)O)C(C(=O)O)(O1)[C@H](OC(=O)CC[C@@H](C)C[C@@H](C)CC)[C@H]2O)[C@@H](OC(C)=O)[C@H](C)Cc1ccccc1 (stereo partly specified)
Relative activity [4]: 0.8 | Relative activity [7]: 0.74 | IC50 [6]: 7500 nM | IC50 [3]: 0.19 nM

C=C(CCC12OC(C(=O)O)C(O)(C(=O)O)C(C(=O)O)(O1)[C@H](OC(=O)CCCCCCCCCCCCCCC)[C@H]2O)[C@@H](OC(C)=O)[C@H](C)Cc1ccccc1 (stereo partly specified)
Relative activity [4]: 2.2 | Relative activity [7]: 0.27 | IC50 [6]: 2500 nM | IC50 [3]: 0.52 nM

C=C(CCC12OC(C(=O)O)C(OCCCCCCCCCCCOc3ccccc3)(C(=O)O)C(C(=O)O)(O1)[C@H](O)[C@H]2O)[C@@H](OC(C)=O)[C@H](C)Cc1ccccc1 (stereo partly specified)
Relative activity [1]: 0.11 | IC50 [3]: 1.1 nM

C=C(CCC12OC(C(=O)O)C(O)(C(=O)O)C(C(=O)O)(O1)[C@H](OC(=O)NCC13CC4CC(CC(C4)C1)C3)[C@H]2O)[C@@H](OC(C)=O)[C@H](C)Cc1ccccc1 (stereo partly specified)
Relative activity [7]: 0.46 | inhibition in vivo at 24 mg/kg [2]: -5% | IC50 [3]: 0.8 nM | ED50 [8]: > 24 mg/kg

C=C(CCC12OC(C(=O)O)C(O)(C(=O)O)C(C(=O)O)(O1)[C@H](OC(=O)CCCCCCCCCCOc1ccccc1)[C@H]2O)[C@@H](OC(C)=O)[C@H](C)Cc1ccccc1 (stereo partly specified)
Relative activity [4]: 3.4 | Relative activity [7]: 1.08 | inhibition in vivo at 24 mg/kg [2]: 11% | IC50 [6]: 2000 nM | IC50 [3]: 0.13 nM

CCCC(=O)O[C@@H]1[C@@H](O)C2(CCCCc3ccccc3)OC(C(=O)O)C(O)(C(=O)O)C1(C(=O)O)O2 (stereo partly specified)
inhibition in vivo at 12 mg/kg [9]: 5% | Relative activity [7]: 0 | IC50 [3]: > 3000 nM
